Assay results as given in ChEMBL document CHEMBL3797027, “Potent anti-proliferative actions of a non-diuretic glucosamine derivative of ethacrynic acid” (Bioorg Med Chem Lett, 2016).
Calls of active or inactive are those of the source. The rule behind the calls is not given here.

Experiments:
MDA-MB-231 = assay: Cytotoxic activity against human MDA-MB-231 cells assessed as inhibition of cell proliferation incubated for 72 hrs by MTT assay; type: functional, cell-based
Summary of the method: (§1)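 MTT cell survival assay. IC50 is the concentration that inhibits tumour cell proliferation by 50%, read from cell survival curves. Values are given as mean ± SD of three independent experiments.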

[1] = Cytotoxic activity against human MCF10A cells assessed as inhibition of cell proliferation incubated for 72 hrs by MTT assay; type: cell-based; conditions: mcf-10a; summary of the method: as §1
[2] = Cytotoxic activity against human HT1080 cells assessed as inhibition of cell proliferation incubated for 72 hrs by MTT assay; type: functional, cell-based; conditions: HT-1080, 72 h; summary of the method: as §1
[3] = Cytotoxic activity against human H1299 cells assessed as inhibition of cell proliferation incubated for 72 hrs by MTT assay; type: functional, cell-based; conditions: NCI-H1299, 72 h; summary of the method: as §1
Mus musculus = assay: Toxic diuretic effect in 12 hrs fasted CD1 mouse assessed as increase in urine output at 10 mg/kg, ip measured 0 to 6 hrs post dose relative to untreated control; type: toxicity, organism-based; conditions: in vivo
Summary of the method: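 Female CD-1 mice fasted 12 h, then given compound IP at 10 mg/kg in PEG/EtOH/H2O (54:14:32). Vehicle control group included. Mice were housed singly in metabolic cages with free access to water. Voided urine was collected in graduated tubes under the cages over 0–6 h and 6–24 h after injection.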

[4] = Cytotoxic activity against human SF188 cells assessed as inhibition of cell proliferation incubated for 72 hrs by MTT assay; type: functional, cell-based; conditions: SF-188, 72 h; summary of the method: as §1
HT-29 = assay: Cytotoxic activity against human HT-29 cells assessed as inhibition of cell proliferation incubated for 72 hrs by MTT assay; type: functional, cell-based; conditions: HT-29, 72 h; summary of the method: as §1
[5] = Cytotoxic activity against human GBM10 cells assessed as inhibition of cell proliferation incubated for 72 hrs by MTT assay; type: functional, cell-based; conditions: GBM10, 72 h; summary of the method: as §1
MDA-MB-468 = assay: Cytotoxic activity against human MDA-MB-468 cells assessed as inhibition of cell proliferation incubated for 72 hrs by MTT assay; type: functional, cell-based; conditions: MDA-MB-468, 72 h; summary of the method: as §1
MCF7 = assay: Cytotoxic activity against human MCF7 cells assessed as inhibition of cell proliferation incubated for 72 hrs by MTT assay; type: functional, cell-based; conditions: MCF7, 72 h; summary of the method: as §1
[6] = Cytotoxic activity against human SKBR3 cells assessed as inhibition of cell proliferation incubated for 72 hrs by MTT assay; type: functional, cell-based; conditions: SK-BR-3, 72 h; summary of the method: as §1
[7] = Cytotoxic activity against human HCT116 cells assessed as inhibition of cell proliferation incubated for 72 hrs by MTT assay; type: functional, cell-based; conditions: HCT-116, 72 h; summary of the method: as §1

N[C@H]1C(O)O[C@H](CO)[C@@H](O)[C@@H]1O (stereo partly drawn) [GLUCOSAMINE]
growth inhibition (GI) (MDA-MB-231): inactive
Activity [1]: Non-toxic

C=C(CC)C(=O)c1ccc(OCC(=O)O)c(Cl)c1Cl [ETHACRYNIC ACID]
IC50 [2]: 54.5 µM
IC50 [3]: 44.3 µM
fold change (FC) (Mus musculus): <= 6
IC50 [4]: 31.7 µM
IC50 (HT-29): 62.4 µM
IC50 [5]: 29.9 µM
IC50 (MDA-MB-468): 81.5 µM
IC50 (MDA-MB-231; MDA-MB-231, 72 h): 45.2 µM
IC50 (MCF7): 28.9 µM
IC50 [6]: 34.2 µM
IC50 [7]: 30.2 µM
